High-throughput results from PubChem BioAssay.
SIAE inh: human SIAE inhibitors, primary screen, biochemical, fluorescence polarization, FP-Rh probe, 1536-well HTS; inhibition, % at 9.66 µM; Sialate O-acetylesterase (Homo sapiens), Q9HAT2; 370,000 tested, 0.69% active; SIAE FP-Rh probe binding;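 active = inhibition above a cutoff: mean of compounds within the control limits plus 3 SD of those, cut at about 17% in these data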
DDE Tn6 FP inh: inhibitors of Tn6 peptide binding to fibrin DD(E), primary screen, biochemical, fluorescence polarization, human fibrin, Tn6 probe. Fibrinogen beta chain (Homo sapiens), P02675. Fibrin DD(E) TRITC-Tn6 fluorescence polarization displacement. inhibition, % at 8.3 µM. 370,000 tested, 0.21% active;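 active = inhibition above a per-campaign cutoff: mean of compounds within control limits plus 3 SD, cut at about 15% in these data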
HTRA1 inh: HTRA1 serine protease inhibitors, primary screen, biochemical, fluorescence polarization, HTS | Q92743 | recombinant HTRA1, FP-rhodamine activity-based probe | inhibition, % at 5.96 µM | 340,000 tested, 0.5% active | AID 504803, 2011; in the data active = inhibition above about 36%
Tn7 DDE FP: inhibitors of Tn7 peptide binding to fibrin DD(E), primary screen, biochemical, fluorescence polarization, human fibrin, Tn7 probe; FP displacement of FITC-Tn7 peptide from fibrin DD(E); 0% = median of compound wells per plate; inhibition, % at 8.3 µM; AID 720508, 2013; 370,000 tested, 0.13% active; Fibrinogen beta chain (Homo sapiens), P02675;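 active = inhibition above the mean of compounds falling within the control limits plus 3 SD of them, cut at about 14% in these data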
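Measure: % inhibition scaled between sample-field median and high-control FP; Test system: human fibrin DD(E); Quantity: 2 µM final DD(E) protein; Doses: one dose, 8.3 µM nominal; Schedule: compound with protein 10 min, then 3 h after probe, room temperature; Detection: fluorescence polarization; Medium: Tris buffer with calcium and detergent, pH 7.8.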
mABHD4 FP: ABHD4 inhibitors, primary screen, biochemical, fluorescence polarization, mouse. purified mABHD4, FP-Rh probe fluorescence polarization. inhibition, % at 8.92 µM. 370,000 tested, 0.54% active. AID 720543, 2013;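 active = inhibition exceeding the mean over every tested compound plus 3 SD, cut at about 30% in these data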
Target sequence (Q8VD66 whole entry, looked up): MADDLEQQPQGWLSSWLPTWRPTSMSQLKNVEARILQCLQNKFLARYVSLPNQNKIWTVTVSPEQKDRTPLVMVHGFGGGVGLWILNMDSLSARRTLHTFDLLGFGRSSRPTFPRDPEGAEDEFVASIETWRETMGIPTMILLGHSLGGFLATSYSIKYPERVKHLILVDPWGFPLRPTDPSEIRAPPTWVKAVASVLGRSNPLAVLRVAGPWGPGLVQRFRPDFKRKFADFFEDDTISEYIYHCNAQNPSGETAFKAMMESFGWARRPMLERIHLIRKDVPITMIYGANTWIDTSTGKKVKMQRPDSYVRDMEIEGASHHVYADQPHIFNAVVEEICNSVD
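Assay system: Wild-type mouse ABHD4 protein | Medium: HEPES pH 7.0 buffer, 150 mM NaCl, 0.01% Pluronic F-127 | Incubation: Enzyme–compound pre-incubation 45 min, then probe 60 min, both 25 °C | Technique: Fluorescence polarization with parallel and perpendicular emission, 525/598 nm | Evaluation: % inhibition of FP-Rh probe binding versus controls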
TCR CD3 inh: inhibitors of human TCR-CD3 interaction, primary screen, biochemical, fluorescence, TAMRA-labeled TCR probe; inhibition, % at 9.4 µM; T-cell receptor (TCR); 360,000 tested, 0.37% active; in the data active = inhibition above about 19%;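 also: recombinant mutant TCR 2C K166C tagged with TAMRA read by polarization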
HTRA1 conf: HTRA1 protease inhibitors, retest, confirmation, biochemical, fluorescence polarization | shares compounds with HTRA1 inh | recombinant HTRA1, FP-rhodamine activity-based probe | inhibition, % at 5.96 µM | 1,600 tested, 66% active | AID 540248, 2011;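 active = mean inhibition over three repeats above a set limit taken from the earlier primary screen, cut at about 37% in these data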;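 also: inhibitors block probe binding so polarization drops and inhibition rises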
Each line names hits and unclear results; the compound was inactive in the other large screens (follow-up assays come after a bar, where shown). Hits are enriched below; roughly 1.8% of the tested compounds scored in any of these assays.

CCCOc1ccc(N)cc1N	HTRA1 inh 56 | HTRA1 conf inactive
O=C(COc1coc(CN2CCN(c3ccccc3)CC2)cc1=O)Nc1ccccc1	none
COc1c(O)cc2oc(-c3ccc(O)cc3)cc(=O)c2c1O	none
O=S(=O)(CC1NCCc2ccccc21)NCCc1ccccc1 (configuration not stated)	none (no result: HTRA1 inh, TCR CD3 inh)
N=c1c(C(=O)NC2CCCC2)cc2c(=O)n3ccccc3nc2n1CCCN1CCOCC1	none
CCCC(=O)NC(c1cccc([N+](=O)[O-])c1)c1ccc2cccnc2c1O (configuration not stated)	none
O=C(N/N=C/c1sc(N2CCOCC2)nc1-c1ccccc1)c1cccc(S(=O)(=O)N2CCOCC2)c1	HTRA1 inh 45 | HTRA1 conf 119
C/C(=N\NC(=O)CSc1nc2ccccc2o1)c1cccc(O)c1	HTRA1 inh 51 | HTRA1 conf inactive
CCCC(=O)NC(c1ccc(Cl)cc1)c1ccc2cccnc2c1O (configuration not stated)	HTRA1 inh 46 | HTRA1 conf 48
O=C(c1ccccc1)N1CC[C@H]2[C@H](CCCN2Cc2ccccc2)C1	none (no result: HTRA1 inh, TCR CD3 inh)
COc1ccc2nc3ccccc3nc2c1N	HTRA1 inh 49 | HTRA1 conf inactive
Oc1ccc(N=Cc2ccc(-c3cccs3)s2)cc1	SIAE inh 45, DDE Tn6 FP inh 19, HTRA1 inh 62, mABHD4 FP 86, TCR CD3 inh 43 | HTRA1 conf inactive
CC(C)CN1C(=O)N2CCc3ccccc3C2CS1(=O)=O (configuration not stated)	none (no result: HTRA1 inh, TCR CD3 inh)
COc1ccc(S[C@]2(C(=O)N3CCOCC3)CC(=O)N(C(=O)/C=C/c3ccccc3)[C@@H]2c2ccc(OC)cc2)cc1	none (no result: HTRA1 inh, TCR CD3 inh)
Oc1c(CN2CCCCC2)ccc2cccnc12	HTRA1 inh 73 | HTRA1 conf 69
CC(COc1cccc(C#N)c1)CN1CCC(C(O)(c2ccccc2)c2ccccc2)CC1 (configuration not stated)	none (no result: HTRA1 inh, TCR CD3 inh)
C=CCN(C)C(C#Cc1ccccc1)c1ccccc1C(F)(F)F (configuration not stated)	none (no result: HTRA1 inh, TCR CD3 inh)
Cc1ccc2nc(-c3cc(N)cc(N)c3)oc2c1	HTRA1 inh 37 | HTRA1 conf inactive
Cc1ccc(C)c(N=Nc2nc3ccccc3n2C)c1	none
Cc1ccc2c(c1)C1CS(=O)(=O)N(Cc3ccc(F)cc3)CN1C2 (configuration not stated)	none (no result: HTRA1 inh, TCR CD3 inh)
O=C(Oc1ccc(/C=N/NC(=O)c2ccccc2O)cc1)c1ccccc1	HTRA1 inh 41 | HTRA1 conf inactive
C/C(=N\NC(=O)CSc1nnc(-c2ccccc2)n1-c1ccc(C)cc1)c1ccc(-c2ccccc2)cc1	none (no result: HTRA1 inh, TCR CD3 inh)
CCOc1ccc(NC(=O)CN(C)C(=O)c2c(C)nn(-c3ccc(F)cc3)c2Cl)cc1OCC	none
Cc1ccc(S(=O)(=O)Nc2cccnc2Oc2ccc(Cl)cc2)cc1	none
COc1cc(CNc2ccc(N3CCCC3)cc2)ccc1OCc1ccccc1F	HTRA1 inh 40 (no result: SIAE inh, DDE Tn6 FP inh, Tn7 DDE FP, mABHD4 FP, TCR CD3 inh) | HTRA1 conf inactive
Oc1ccc(/C=N/N2CCN(C3c4ccccc4-c4ccccc43)CC2)cc1O	HTRA1 inh 38 | HTRA1 conf active
COc1ccccc1Nc1ccc(N)cc1	HTRA1 inh 68 | HTRA1 conf 56
CC(C)CCN(C)C1CCN(C(=O)Nc2ccc3c(c2)OCO3)CC1	none (no result: HTRA1 inh, TCR CD3 inh)
CC1=NN(c2ccc(C(=O)O)cc2)C(=O)/C1=C\c1ccc(OC(=O)c2cccs2)cc1	HTRA1 inh 39 | HTRA1 conf inactive
Oc1c(CN2CCCCC2)cc(COCc2ccccc2)c2cccnc12	HTRA1 inh 65 | HTRA1 conf 72
CCCCC(=O)NC(c1ccc(Cl)cc1)c1ccc2cccnc2c1O (configuration not stated)	HTRA1 inh 40 | HTRA1 conf 44
O=C(O)C1=C2C(=O)Nc3cccc(c32)C2(C1)C(=O)Nc1ccccc12 (configuration not stated)	HTRA1 inh 37, mABHD4 FP 33 | HTRA1 conf inactive
O=C(COC(=O)c1ccc2ncsc2c1)NC(=O)NCc1ccccc1	HTRA1 inh 39 | HTRA1 conf inactive
COc1cc(-n2c(C)nc3cc(C(=O)N4CCN(C(C)=O)CC4)ccc32)cc(OC)c1OC	none (no result: HTRA1 inh, TCR CD3 inh)
COc1ccc(OC)c(/C=N/NC(=O)CCc2ccc(O)c(O)c2)c1	HTRA1 inh 53 | HTRA1 conf 79
CCCC(=O)NC(c1ccc(Cl)cc1Cl)c1ccc2cccnc2c1O (configuration not stated)	HTRA1 inh 53 | HTRA1 conf 56
CCOC(=O)c1sc(N(Cc2ccccc2)C(=O)COC(=O)c2ccccc2O)nc1C	none
CCOC(=O)C1=NOC(C(=O)NC2CCCC2)(C(=O)C2CC2)C1 (configuration not stated)	none (no result: HTRA1 inh, TCR CD3 inh)
COc1cc(/C=C/C(=O)OCC(=O)N2CCC(C)CC2)ccc1O	none
O=C(Nc1ccc(F)cc1)OCc1cn(Cc2ccc(F)cc2F)nn1	none (no result: HTRA1 inh, TCR CD3 inh)
COC(=O)C1=C(C)NC(=O)/C1=C\c1cc(C)n(-c2cccc(C)c2)c1C	HTRA1 inh 52 | HTRA1 conf 38
COC(=O)[C@]12CCCCC=C1N(Cc1ccc(OC)cc1)C(=O)[C@@H]2CC(=O)NCC12CC3CC(CC(C3)C1)C2	none (no result: HTRA1 inh, TCR CD3 inh)
CN(C)c1ccc(N=Nc2ccc3ncccc3c2)cc1	none
c1ccc2c3c(c(CN4CCCCC4)cc2c1)COC3	none (no result: HTRA1 inh)
CCCCC(=O)NC(c1ccccc1OC)c1ccc2cccnc2c1O (configuration not stated)	HTRA1 inh 60 | HTRA1 conf 52
c1ccc2cc(-c3cc4ccccn4c3)ccc2c1	HTRA1 inh 39 | HTRA1 conf inactive
CCC(C)Nc1ccc(NC(C)CC)cc1 (configuration not stated)	HTRA1 inh 67 (no result: SIAE inh, DDE Tn6 FP inh, Tn7 DDE FP, mABHD4 FP, TCR CD3 inh) | HTRA1 conf 75
OCc1ccc(O)c2ncccc12	none
